# Assay results from ChEMBL document CHEMBL1122702, “Radiohalogen-labeled imaging agents. 3. Compounds for measurement of brain blood flow by emission tomography” (J Med Chem, 1984).
# Legend:
# Type in all cases: ADME, organism-based
# Rattus norvegicus [1] = organism: Rattus norvegicus; assay: The uptake of the 131 I-labeled compound at 30 min was evaluated in rat blood as Percent of injected dose per gram in the organ; details: in vivo, 0.5 h
# Summary of the method: (§1)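 Male Sprague-Dawley rats (200–300 g, free access to food and water), lightly ether-anesthetized and restrained, received a 0.2 mL saline tail-vein bolus of 10–20 μCi 131I-labeled compound. They were decapitated at the stated time, and organs were excised, weighed and gamma-counted. Percent injected dose was determined against a calibrated external standard made by serial dilution of the injectate. n = 1–4 rats.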
# Rattus norvegicus [2] = organism: Rattus norvegicus; assay: The uptake of the 131 I-labeled compound at 30 min was evaluated in rat brain as Percent of injected dose in the total organ; details: in vivo, 0.5 h; summary of the method: as §1
# Rattus norvegicus [3] = organism: Rattus norvegicus; assay: The uptake of the 131 I-labeled compound at 30 min was evaluated in rat brain as Percent of injected dose per gram in the organ; details: in vivo, 0.5 h; summary of the method: as §1
# Rattus norvegicus [4] = organism: Rattus norvegicus; assay: The uptake of the 131 I-labeled compound at 30 min was evaluated in rat heart as Percent of injected dose in the total organ; details: in vivo, 0.5 h; summary of the method: as §1
# Rattus norvegicus [5] = organism: Rattus norvegicus; assay: The uptake of the 131 I-labeled compound at 30 min was evaluated in rat heart as Percent of injected dose per gram in the organ; details: in vivo, 0.5 h; summary of the method: as §1
# Rattus norvegicus [6] = organism: Rattus norvegicus; assay: The uptake of the 131 I-labeled compound at 30 min was evaluated in rat kidney as Percent of injected dose in the total organ; details: in vivo, 0.5 h; summary of the method: as §1
# Rattus norvegicus [7] = organism: Rattus norvegicus; assay: The uptake of the 131 I-labeled compound at 30 min was evaluated in rat kidney as Percent of injected dose per gram in the organ; details: in vivo, 0.5 h; summary of the method: as §1
# Rattus norvegicus [8] = organism: Rattus norvegicus; assay: The uptake of the 131 I-labeled compound at 30 min was evaluated in rat liver as Percent of injected dose in the total organ; details: in vivo, 0.5 h; summary of the method: as §1
# Rattus norvegicus [9] = organism: Rattus norvegicus; assay: The uptake of the 131 I-labeled compound at 30 min was evaluated in rat liver as Percent of injected dose per gram in the organ; details: in vivo, 0.5 h; summary of the method: as §1
# Rattus norvegicus [10] = organism: Rattus norvegicus; assay: The uptake of the 131 I-labeled compound at 30 min was evaluated in rat lung as Percent of injected dose per gram in the organ; details: in vivo, 0.5 h; summary of the method: as §1
# Rattus norvegicus [11] = organism: Rattus norvegicus; assay: The uptake of the 131 I-labeled compound at 5 min was evaluated in rat blood as Percent of injected dose per gram in the organ; details: in vivo; summary of the method: as §1
# Rattus norvegicus [12] = organism: Rattus norvegicus; assay: The uptake of the 131 I-labeled compound at 5 min was evaluated in rat brain as Percent of injected dose in the total organ; details: in vivo; summary of the method: as §1
# Rattus norvegicus [13] = organism: Rattus norvegicus; assay: The uptake of the 131 I-labeled compound at 5 min was evaluated in rat brain as Percent of injected dose per gram in the organ; details: in vivo; summary of the method: as §1
# Rattus norvegicus [14] = organism: Rattus norvegicus; assay: The uptake of the 131 I-labeled compound at 5 min was evaluated in rat heart as Percent of injected dose in the total organ; details: in vivo; summary of the method: as §1
# Rattus norvegicus [15] = organism: Rattus norvegicus; assay: The uptake of the 131 I-labeled compound at 5 min was evaluated in rat kidney as Percent of injected dose in the total organ; details: in vivo; summary of the method: as §1
# Rattus norvegicus [16] = organism: Rattus norvegicus; assay: The uptake of the 131 I-labeled compound at 5 min was evaluated in rat kidney as Percent of injected dose per gram in the organ; details: in vivo; summary of the method: as §1
# Rattus norvegicus [17] = organism: Rattus norvegicus; assay: The uptake of the 131 I-labeled compound at 5 min was evaluated in rat liver as Percent of injected dose in the total organ; details: in vivo; summary of the method: as §1
# Rattus norvegicus [18] = organism: Rattus norvegicus; assay: The uptake of the 131 I-labeled compound at 5 min was evaluated in rat liver as Percent of injected dose per gram in the organ; details: in vivo; summary of the method: as §1
# Rattus norvegicus [19] = organism: Rattus norvegicus; assay: The uptake of the 131 I-labeled compound at 5 min was evaluated in rat lung as Percent of injected dose per gram in the organ; details: in vivo; summary of the method: as §1
# Rattus norvegicus [20] = organism: Rattus norvegicus; assay: Ratio of distribution of the [131I]-labeled compound at 30 min in rat brain over uptake in blood; details: 0.5 h
# Summary of the method: (§2)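 Male Sprague-Dawley rats (200–300 g, fed ad libitum), ether-anesthetized, got a tail-vein bolus of 0.2 mL saline containing 10–20 μCi 131I compound and were decapitated at the stated time. Organs were weighed and gamma-counted against a serially diluted external standard. Organ/blood ratio was calculated from % dose per gram of organ. Animal numbers per time point were 1–4.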
# Rattus norvegicus [21] = organism: Rattus norvegicus; assay: Ratio of distribution of the [131I]-labeled compound at 30 min in rat heart over uptake in blood; details: other tissue, 0.5 h; summary of the method: as §2
# Rattus norvegicus [22] = organism: Rattus norvegicus; assay: Ratio of distribution of the [131I]-labeled compound at 30 min in rat kidney over uptake in blood; details: other tissue, 0.5 h; summary of the method: as §2
# Rattus norvegicus [23] = organism: Rattus norvegicus; assay: Ratio of distribution of the [131I]-labeled compound at 30 min in rat liver over uptake in blood; details: other tissue, 0.5 h; summary of the method: as §2
# Rattus norvegicus [24] = organism: Rattus norvegicus; assay: Ratio of distribution of the [131I]-labeled compound at 30 min in rat lung over uptake in blood; details: other tissue, 0.5 h; summary of the method: as §2
# Rattus norvegicus [25] = organism: Rattus norvegicus; assay: Ratio of distribution of the [131I]-labeled compound at 5 min in rat brain over uptake in blood; summary of the method: as §2
# Rattus norvegicus [26] = organism: Rattus norvegicus; assay: Ratio of distribution of the [131I]-labeled compound at 5 min in rat heart over uptake in blood; details: other tissue; summary of the method: as §2
# Rattus norvegicus [27] = organism: Rattus norvegicus; assay: Ratio of distribution of the [131I]-labeled compound at 5 min in rat kidney over uptake in blood; details: other tissue; summary of the method: as §2
# Rattus norvegicus [28] = organism: Rattus norvegicus; assay: Ratio of distribution of the [131I]-labeled compound at 5 min in rat liver over uptake in blood; details: other tissue; summary of the method: as §2
# Rattus norvegicus [29] = organism: Rattus norvegicus; assay: Ratio of distribution of the [131I]-labeled compound at 5 min in rat lung over uptake in blood; details: other tissue; summary of the method: as §2
# Rattus norvegicus [30] = organism: Rattus norvegicus; assay: The uptake of the 131 I-labeled compound at 5 min was evaluated in rat heart as Percent of injected dose per gram in the organ; details: in vivo; summary of the method: as §1
smiles,measurement,setting,value
COc1cc(CC(C)NO)c(OC)cc1I (stereo not given),Dose,Rattus norvegicus [1],0.16%
same,Dose,Rattus norvegicus [2],1.2%
same,Dose,Rattus norvegicus [3],0.63%
same,Dose,Rattus norvegicus [4],0.24%
same,Dose,Rattus norvegicus [5],0.3%
same,Dose,Rattus norvegicus [6],2.1%
same,Dose,Rattus norvegicus [7],1.2%
same,Dose,Rattus norvegicus [8],6.6%
same,Dose,Rattus norvegicus [9],0.72%
same,Dose,Rattus norvegicus [10],3.3%
same,Dose,Rattus norvegicus [11],0.19%
same,Dose,Rattus norvegicus [12],1.2%
same,Dose,Rattus norvegicus [13],0.69%
same,Dose,Rattus norvegicus [14],0.8%
same,Dose,Rattus norvegicus [15],2.5%
same,Dose,Rattus norvegicus [16],1.4%
same,Dose,Rattus norvegicus [17],8.6%
same,Dose,Rattus norvegicus [18],1.5%
same,Dose,Rattus norvegicus [19],2%
same,Ratio,Rattus norvegicus [20],3.9
same,Ratio,Rattus norvegicus [21],1.9
same,Ratio,Rattus norvegicus [22],7.5
same,Ratio,Rattus norvegicus [23],4.5
same,Ratio,Rattus norvegicus [24],21
same,Ratio,Rattus norvegicus [25],3.6
same,Ratio,Rattus norvegicus [26],3.6
same,Ratio,Rattus norvegicus [27],6.8
same,Ratio,Rattus norvegicus [28],9.5
same,Ratio,Rattus norvegicus [29],12
same,Dose,Rattus norvegicus [30],0.66%
